Laboratory results taken from ChEMBL document CHEMBL2424583, “Structure-activity relationship and in vitro and in vivo evaluation of the potent cytotoxic anti-microtubule agent N-(4-methoxyphenyl)-N,2,6-trimethyl-6,7-dihydro-5H-cyclopenta[d]pyrimidin-4-aminium chloride and its analogues as antitumor agents” (J Med Chem, 2013).
The source made the active and inactive calls. The rule behind the calls is not given here.

Key:
[1] = tested on: MDA-MB-435; experiment: Cytotoxicity against human MDA-MB-435 cells assessed as growth inhibition after 48 hrs by SRB assay; type: functional, cell-based; details: MDA-MB-435, 48 h
[2] = Induction of microtubule depolymerization in rat A10 cells after 18 hrs by indirect immunofluorescence assay; type: cell-based
How it was run: (§1)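 A-10 cells were exposed to vehicle or compound for 18 h, fixed, and microtubules were visualized by indirect immunofluorescence. EC50 is the concentration causing about 50% microtubule loss, from at least three independent experiments.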

[3] = tested on: A10; experiment: Induction of microtubule depolymerization in rat A10 cells up to 10 uM after 18 hrs by indirect immunofluorescence assay; type: cell-based; how it was run: as §1
[4] = molecular target: Tubulin (Sus scrofa) (UniProt P02554+P02550); experiment: Displacement of [3H]-colchicine from pig brain tubulin at 1 uM after 10 mins by scintillation counting analysis relative to control
[5] = tested on: A10; experiment: Induction of microtubule depolymerization in rat A10 cells up to 40 uM after 18 hrs by indirect immunofluorescence assay; type: cell-based; how it was run: as §1

Chain of Tubulin (Sus scrofa) (P02550 whole entry, looked up): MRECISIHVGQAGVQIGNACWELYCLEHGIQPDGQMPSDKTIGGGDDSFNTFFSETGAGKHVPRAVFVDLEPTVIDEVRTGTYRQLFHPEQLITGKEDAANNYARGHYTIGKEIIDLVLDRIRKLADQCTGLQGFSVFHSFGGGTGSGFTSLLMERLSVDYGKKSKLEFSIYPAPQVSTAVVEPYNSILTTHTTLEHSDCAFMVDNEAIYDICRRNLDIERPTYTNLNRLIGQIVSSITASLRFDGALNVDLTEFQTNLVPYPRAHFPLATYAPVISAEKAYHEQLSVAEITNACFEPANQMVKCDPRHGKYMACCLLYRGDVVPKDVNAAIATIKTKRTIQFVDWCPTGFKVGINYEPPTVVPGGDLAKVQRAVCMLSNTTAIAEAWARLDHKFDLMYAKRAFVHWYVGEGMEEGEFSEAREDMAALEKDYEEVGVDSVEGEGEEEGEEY
Chain of Tubulin (Sus scrofa) (P02554 whole entry, looked up): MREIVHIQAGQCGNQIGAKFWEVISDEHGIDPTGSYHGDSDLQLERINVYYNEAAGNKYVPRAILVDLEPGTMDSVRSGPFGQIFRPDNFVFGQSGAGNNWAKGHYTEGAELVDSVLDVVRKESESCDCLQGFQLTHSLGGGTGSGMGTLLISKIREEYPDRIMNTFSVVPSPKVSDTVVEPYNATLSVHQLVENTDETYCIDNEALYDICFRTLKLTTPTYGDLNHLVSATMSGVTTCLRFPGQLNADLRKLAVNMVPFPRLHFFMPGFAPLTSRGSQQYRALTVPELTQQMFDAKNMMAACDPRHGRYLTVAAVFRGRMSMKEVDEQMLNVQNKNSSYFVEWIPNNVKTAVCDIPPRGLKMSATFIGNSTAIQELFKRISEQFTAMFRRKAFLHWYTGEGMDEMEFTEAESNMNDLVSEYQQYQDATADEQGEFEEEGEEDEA

| SMILES | IC50 [1] [nM] | EC50 [2] [nM] | Activity [3] | inhibition [4] [%] | Activity [5] |
| --- | --- | --- | --- | --- | --- |
| Cc1nc2c(c(N(C)c3cccc(Br)c3)n1)CC(C)C2 (racemic) | 1500 | 15000 |  |  |  |
| CCOc1ccc(N(C)c2nc(N)nc3c2CCC3)cc1 | 20.3 | 148 |  |  |  |
| COc1ccc(N(C)c2ncnc3c2CCC3)cc1 | 43 | 655 |  |  |  |
| COc1cccc(N(C)c2nc(N)nc3c2CCC3)c1 | > 1000 |  | inactive |  |  |
| COc1ccc(/C=C\c2cc(OC)c(OC)c(OC)c2)cc1O [COMBRETASTATIN A4] |  | 7 |  | 80 |  |
| CCOc1ccc(N(C)c2ncnc3c2CCC3)cc1 | 48.7 | 730 |  |  |  |
| CN(c1ccc(Cl)cc1)c1ncnc2c1CCC2 |  |  | inactive |  |  |
| COc1ccc(N(C)c2nc(C)nc3c2C(C)CC3)cc1 (racemic) | 18.8 | 47 |  |  |  |
| Cc1nc2c(c(N(C)c3ccc(Cl)cc3)n1)CC(C)C2 (racemic) | 2300 |  |  |  | inactive |
| Cc1ccc(N(C)c2nc(C)nc3c2CCC3)cc1 | 360 | 10500 |  |  |  |
| C=CC1Cc2nc(C)nc(N(C)c3ccc(OC)cc3)c2C1 (racemic) | 73.2 | 140 |  |  |  |
| COc1ccc(N(C)c2nc(N)nc3c2CC(C)C3)cc1 (racemic) | 29.9 | 143 |  |  |  |
| COc1ccc(Nc2nc(N)nc3c2CC(C)C3)cc1 (racemic) | > 10000 |  |  |  | inactive |
| COc1ccc(N(C)c2nc(N)nc3c2CCC3)cc1 | 16.7 | 110 |  |  |  |
| C=CC1Cc2nc(N)nc(N(C)c3ccc(OC)cc3)c2C1 (racemic) | 205 | 899 |  |  |  |
| CCOc1ccc(N(C)c2nc(C)nc3c2CCC3)cc1 | 15.1 | 64 |  |  |  |
| CSc1ccc(N(C)c2ncnc3c2CCC3)cc1 | 42.8 | 675 |  |  |  |
| COc1ccccc1N(C)c1nc(N)nc2c1CCC2 | > 1000 |  | inactive |  |  |
| CSc1ccc(N(C)c2nc(C)nc3c2CC(C)C3)cc1 (racemic) | 15.6 | 64 |  |  |  |
| Cc1ccc(N(C)c2ncnc3c2CCC3)cc1 |  |  | inactive |  |  |
